TRPN1 ag: activates the zebrafish TRPN1 channel. HEK293 zebrafish TRPN1-YFP, Fluo-8 calcium fluorescence; 100% = response to 87 µM carbachol. AID 1424. activation, % at 3 µM. 220,000 compounds, 0.18% hits;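 active means activation above its plate's cutoff, the mean activation of test wells on that plate plus 3 SD, cut at about 19% in these data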;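 further: 0% = DMSO alone and 100% = 87 µM carbachol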
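Control set: carbachol 87 µM as high control, DMSO as low control; system: HEK293 stable line with zebrafish TRPN1-YFP; read-out: % activation versus carbachol response; detection: intracellular calcium fluorescence with Fluo-8; doses: single test compound dose, 3 µM nominal, 0.3% DMSO; schedule: dye 1 h 37 °C plus 30 min RT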
TRPML3 agonist: human mucolipin-3 channel agonism | Q8TDD5 | HEK293 TRPML3-YFP, Fluo-8 calcium fluorescence; 100% = the carbachol control signal | activation, % at 3 µM | 220,000 compounds, 0.29% hits | AID 1448;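 active means activation above its plate's cutoff, the mean activation of the plate's test wells plus 3 SD, cut at about 12% in these data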;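 further: 0% = DMSO only wells and 100% = carbachol wells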
Target sequence (Q8TDD5 whole entry, looked up): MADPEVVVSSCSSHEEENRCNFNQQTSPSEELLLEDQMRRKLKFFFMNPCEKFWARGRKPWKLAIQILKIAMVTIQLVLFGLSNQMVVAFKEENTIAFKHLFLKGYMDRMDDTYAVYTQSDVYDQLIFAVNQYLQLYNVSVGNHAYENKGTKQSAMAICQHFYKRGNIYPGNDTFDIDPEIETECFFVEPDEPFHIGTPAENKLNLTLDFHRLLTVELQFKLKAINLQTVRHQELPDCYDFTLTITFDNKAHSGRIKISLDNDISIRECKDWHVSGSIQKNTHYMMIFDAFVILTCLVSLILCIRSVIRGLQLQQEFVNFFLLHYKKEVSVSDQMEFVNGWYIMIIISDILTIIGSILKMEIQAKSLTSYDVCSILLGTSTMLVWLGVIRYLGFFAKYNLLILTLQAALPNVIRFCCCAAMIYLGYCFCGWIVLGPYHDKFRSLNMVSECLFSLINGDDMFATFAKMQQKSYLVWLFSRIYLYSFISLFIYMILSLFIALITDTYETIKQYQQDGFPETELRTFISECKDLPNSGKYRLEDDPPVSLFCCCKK
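Material: TRPML3-YFP stable HEK293 cells | Dosing: One concentration, 3 µM nominal, 0.3% DMSO | Timing: 125 s total fluorescence read per well | Technique: Fluo-8 calcium dye fluorescence, ex 470-495, em 515-575 nm | Measure: Percent activation from peak-to-basal fluorescence ratio, scaled between DMSO and carbachol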
CRFBP-R2 block: blocks CRF-induced signaling of the CRF-BP/CRF-R2 complex. HEK293 CRF-R2/CRF-BP, CRF-induced calcium fluorescence. inhibition, % at 11.8 µM. 350,000 compounds, 0.59% hits. AID 588475;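 active means inhibition of the ligand-induced calcium signal above about 50% at the single tested concentration, limit read from the data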
CRFR2-BP ag: CRF-BP/CRF-R2 complex agonism; HEK293 CRF-R2/CRF-BP, calcium dye fluorescence (FLIPR); percent of saturating CRF peptide response; activation, % at 13.2 µM; 350,000 compounds, 0.46% hits;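 active means activation of at least 50%, plus an integration ratio under a set limit after plate pattern correction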;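 further: plate controls were neutral control wells without compound for no effect and CRF at EC100 for full effect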
GPR7 antag: blocks human GPR7 receptor signaling. P48145. GPR7-expressing cells, fluorescence antagonist assay. inhibition, % at 4.4 µM. 290,000 compounds, 1.1% hits; in the data active means inhibition above about 16%, passing the limit was not always enough;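 further: cells stimulated with the agonist NPW; 0% = agonist with vehicle and 100% = vehicle without agonist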
GPR7 antag cf: human GPR7 antagonism, confirmation assay | shares compounds with GPR7 antag | GPR7-expressing cells, calcium fluorescence antagonist mode | inhibition, % at 4.4 µM | 2,400 compounds, 52% hits; in the data active means inhibition above about 24%;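 further: stimulated with the GPR7 agonist NPW; 0% = agonist plus vehicle and 100% = vehicle alone without agonist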
MCHR1 antag: counter-screen for GPR7 antagonists: antagonists of human MCHR1 | shares compounds with GPR7 antag | MCHR1-expressing cells, fluorescence antagonist assay | inhibition, % at 4.4 µM | 2,400 compounds, 62% hits | AID 2148; in the data active means inhibition above about 22%;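 further: 0% = vehicle with agonist and 100% = vehicle without agonist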
* hit, by the source's call; . = no result given. Hits are enriched below; roughly 2% of the tested compounds scored in any of these assays.

SMILES	TRPN1 ag	TRPML3 agonist	CRFBP-R2 block	CRFR2-BP ag	GPR7 antag	GPR7 antag cf	MCHR1 antag
O=C(c1cc2ccccc2o1)N1CCN(C/C=C/c2ccccc2)CC1	.	.	0	-1	29*	7	21*
Cc1nnc(C)n1/N=C/c1c(O)ccc2ccccc12	.	.	-3	0	-11	.	.
Cc1cccc(N2CCCn3c2nc2c3c(=O)[nH]c(=O)n2C)c1	.	.	-14	-7	-13	.	.
CCCN1CCN(C2CCCCC2NS(=O)(=O)c2ccccc2)CC1 (configuration not stated)	.	.	10	-1	0	.	.
COc1ccc(NC(=O)c2cc3c(CO)cnc(C)c3oc2=Nc2cc(OC)cc(OC)c2)cc1	.	.	-5	0	37*	-21	-3
Cc1[nH]c(=O)nc(SCc2cccc(Cl)c2)c1C#N	.	.	15	-1	-9	.	.
CCCCn1c(N)c(N(CC(C)C)C(=O)c2cccc(S(=O)(=O)N3CCCCCC3)c2)c(=O)[nH]c1=O	.	.	15	1	28*	-6	4
CCN(CC)CCN(Cc1cc2cc3c(cc2[nH]c1=O)OCCO3)C(=S)NCCCOC	.	.	-10	-2	-11	.	.
Cc1cc(C)c(C(=O)N2CCCC(CNC(=O)C3(c4ccc(Cl)cc4)CC3)C2)c(=O)[nH]1 (configuration not stated)	-1	1	18	0	1	.	.
CC1=CC2=NC(=O)CC(C)(C(=O)N(CC(=O)NC3CCCC3)c3ccccc3C)N2C=C1 (configuration not stated)	1	1	-1	-1	1	.	.
CCCCN(C(=O)c1ccccc1OCc1ccc(F)cc1)c1c(N)n(CCC)c(=O)[nH]c1=O	.	.	-10	0	30*	16	9
NS(=O)(=O)c1ccc(NC(=S)NCCc2ccccc2)cc1	1	0	-8	-1	4	.	.
O=C(c1nn(Cc2ccccc2)c(=O)c2ccccc12)N1CCN(c2ccccn2)CC1	-1	-1	-16	-1	30*	32*	27*
CCc1ccc(NC(=O)c2nc(S(=O)(=O)Cc3ccccc3)ncc2Cl)cc1	.	.	.	.	56*	88*	103*
CC1CCN(C(=O)COC(=O)CNC(=O)C23CC4CC(CC(C4)C2)C3)CC1	.	.	9	-2	.	.	.
Cc1nc(-c2ccc(S(=O)(=O)N3CCCCCC3)cc2)cs1	3	3	4	2	-4	.	.
C=CCS(=O)(=O)N1CCCC(Cc2ccccc2C)(C(=O)OCC)C1 (configuration not stated)	.	.	17	-1	31*	3	-1
Cc1ccc2[nH]c3c(c2c1)CCc1cn[nH]c1-3	5	0	-11	0	23*	8	24*
COc1cccc(CN(C)CC(=O)NCc2ccc(F)cc2)c1OC	.	.	-19	-4	5	.	.
CC1CN(C(=O)Nc2cccc(C(F)(F)F)c2)CC(C)O1 (configuration not stated)	-2	-2	27	0	27*	24*	36*
COc1ccc(C(=O)c2c(C)c3ccccc3n2CC(O)CNC(C)C)cc1 (configuration not stated)	0	1	-51	0	21*	12	18
Cc1nn2c(NCCCN(C)C)c3c(nc2c1-c1ccccc1)CCCC3	-2	0	-5	-1	30*	18	23*
Cc1ccc(C2CC(C(F)F)n3ncc(C(=O)Nc4c(C)nn(Cc5c(F)cccc5Cl)c4C)c3N2)cc1 (configuration not stated)	1	1	-55	4	24*	56*	27*
CC(c1ccccc1C(O)(c1ccccc1)c1ccccc1)N(C)C (configuration not stated)	22*	15*	-63	93*	68*	92*	96*
CCOC(=O)C1CN(S(=O)(=O)c2cccs2)c2ccc(CC(=O)OC)cc2O1 (configuration not stated)	.	.	2	1	-13	.	.
SMILES	TRPN1 ag	TRPML3 agonist	CRFBP-R2 block	CRFR2-BP ag	GPR7 antag	GPR7 antag cf	MCHR1 antag
CCn1cc(C(=O)NCCCOC(C)C)c(=O)c2cc(S(=O)(=O)N3CCC(C)CC3)ccc21	.	.	-6	0	-2	.	.
COc1ccc(-n2c(C)cc(/C=C3\C(=N)N4N=C(CC(=O)N5CCOCC5)SC4=NC3=O)c2C)cc1	.	.	-11	1	32*	-2	15
O=[N+]([O-])c1ccc(NC(=S)NCc2ccc(F)cc2)cc1	.	.	67*	8	40*	59*	71*
CCN(CC)CCNC(=O)CCc1c(C)nc2c(c(C)nn2-c2ccc(C)cc2)c1C	.	.	-12	1	.	.	18
CC1=CC(c2ccc(Cl)cc2)n2nc(N3C(=O)CCC3=O)nc2N1 (configuration not stated)	-1	0	-10	-1	-5	.	.
COc1cc(C)ccc1OCC(=O)OCC(=O)c1[nH]c(C)c(C(C)=O)c1C	.	.	1	-1	.	.	.
Cc1c(N(C)C(=O)COc2ccc3ccccc3c2)c(=O)n(-c2ccccc2)n1C	.	.	-5	-2	-11	.	.
C=CCOc1nc2c(c(=O)n(C)c(=O)n2C)n1C	-1	0	18	-2	-2	.	.
Cc1cccc(OCCCc2c(C)n[nH]c2C)c1	-2	0	8	-2	8	.	.
COc1ccccc1C(=O)N(CCC1CCCN1C)c1nc2ccccc2s1 (configuration not stated)	-1	1	-17	4	24*	26*	9
COc1cc(NC2c3ccccc3C(=O)N2Cc2ccc3c(c2)OCO3)cc(OC)c1OC (configuration not stated)	0	0	36	-4	26*	12	20
CCN1C[C@@H]2[C@@H]3C(=O)N(Cc4ccccc4)C(=O)[C@@H]3[C@](C)(C1=O)N2C(=O)c1ccc(C)cc1	.	.	6	-2	.	.	.
CN(C)S(=O)(=O)c1ccc(N2CCCC2)c(C(=O)NC(c2ccccc2)c2ccccc2)c1	-1	0	2	1	25*	32*	22*
CC1CCC(C(C)C)C(OCC(O)CN2CCCC(C)C2)C1 (configuration not stated)	0	1	-5	-1	32*	39*	25*
Cc1ccc(Cn2c(=N)n(CC(O)COc3ccccc3)c3ccccc32)cc1 (configuration not stated)	2	0	-16	0	29*	43*	71*
CN(CC(=O)Nc1ccccc1Cl)C(=O)c1cccc(S(=O)(=O)N2CCN(c3ccc(F)cc3)CC2)c1	.	.	5	5	31*	24*	53*
COc1cc(NC(=O)CSc2nnnn2Cc2ccccc2)cc(OC)c1	1	-1	3	-5	13	.	.
CN(C)CCCCOc1ccc(Br)cc1Cl	0	1	8	-1	29*	17	18

Screens: PubChem BioAssay, several laboratories
